# This is a sample that favours compounds with a hit; in the whole collection about 2.3% have one here.
# TRPC4 agonist: activators of mouse TRPC4 channel, primary screen, Fluo4 calcium, HEK293 TRPC4beta/mu-opioid cells; AID 2237, 2010; Short transient receptor potential channel 4 (Mus musculus), Q9QUQ5; actives 0.49% (n = 310,000); Fluo4 calcium fluorescence; stronger effect = higher value; B-score at 10 µM;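 active = B-score above 5 SD of library B-scores, and initial fluorescence ratio not above library mean plus 5 SD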;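 also: positive B-score marks a calcium rise read as TRPC4 activation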
# Target sequence (Q9QUQ5 whole entry, looked up): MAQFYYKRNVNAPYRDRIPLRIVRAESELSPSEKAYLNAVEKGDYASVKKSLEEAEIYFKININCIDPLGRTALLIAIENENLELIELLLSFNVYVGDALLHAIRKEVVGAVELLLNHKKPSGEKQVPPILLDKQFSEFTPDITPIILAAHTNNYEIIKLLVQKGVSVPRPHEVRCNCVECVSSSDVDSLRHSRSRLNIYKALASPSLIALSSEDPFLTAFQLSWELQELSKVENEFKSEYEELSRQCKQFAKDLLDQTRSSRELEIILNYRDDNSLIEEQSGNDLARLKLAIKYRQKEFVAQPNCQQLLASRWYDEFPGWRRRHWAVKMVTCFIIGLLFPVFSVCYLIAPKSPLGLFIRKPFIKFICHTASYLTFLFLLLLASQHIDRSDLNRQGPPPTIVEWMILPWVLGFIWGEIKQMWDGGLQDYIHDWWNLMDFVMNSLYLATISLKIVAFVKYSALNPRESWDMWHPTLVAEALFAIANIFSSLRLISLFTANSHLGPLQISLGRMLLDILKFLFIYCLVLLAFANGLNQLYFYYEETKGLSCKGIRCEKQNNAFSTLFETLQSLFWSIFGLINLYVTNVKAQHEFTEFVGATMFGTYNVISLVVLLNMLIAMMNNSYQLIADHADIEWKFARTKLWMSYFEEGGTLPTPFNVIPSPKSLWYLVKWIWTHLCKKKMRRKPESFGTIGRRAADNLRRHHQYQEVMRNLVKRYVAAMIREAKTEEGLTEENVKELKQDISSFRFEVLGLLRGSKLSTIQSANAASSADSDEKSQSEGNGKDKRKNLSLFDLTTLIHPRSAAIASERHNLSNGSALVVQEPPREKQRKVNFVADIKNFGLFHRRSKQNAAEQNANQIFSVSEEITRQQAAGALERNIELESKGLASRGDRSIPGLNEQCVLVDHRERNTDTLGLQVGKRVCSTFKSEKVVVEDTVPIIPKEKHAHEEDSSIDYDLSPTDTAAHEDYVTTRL
#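 Assay system: HEK293 stable line with TRPC4beta plus mu-opioid receptor. Times: dye 45 min RT, read 110 s. Measured by: kinetic Fluo4 calcium fluorescence. Measure: B score of integrated ratio. Controls: assay buffer as low control, maximal DAMGO as high control.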
# TRPC4 PAM: positive allosteric modulators of TRPC4, primary screen, cell-based, mouse TRPC4beta, HEK293 mu-opioid, Fluo-4 calcium; Short transient receptor potential channel 4 (Mus musculus), Q9QUQ5; DAMGO EC20, Fluo-4 Ca2+ flux; stronger effect = higher value; B-score at 10 µM; actives 0.42% (n = 310,000); AID 2227, 2009;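 active = B-score of calcium response area above 5 SD of library B-scores, with initial fluorescence ratio within 5 SD of library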;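 also: B-score of integrated fluorescence ratio over time as area under calcium response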
# TRPC6 activator: mouse TRPC6 channel activators, primary screen, cell-based, HEK293, membrane potential dye. Short transient receptor potential channel 6 (Mus musculus), Q61143. HEK293-TRPC6 membrane potential dye fluorescence; stronger effect = higher value. B-score at 10 µM. actives 0.13% (n = 310,000);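 active = B-score of the integrated fluorescence ratio above library mean plus 3 SD, and starting fluorescence ratio within library mean plus 5 SD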;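 also: higher score means more depolarization so channel activation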
# TRPC6 inhibitor: mouse TRPC6 channel inhibitors, primary screen, cell-based, HEK293, membrane potential dye; Short transient receptor potential channel 6 (Mus musculus), Q61143; ACh-evoked depolarization; stronger effect = lower value; B-score at 10 µM; actives 1.1% (n = 310,000); AID 2553, 2010;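 active = B-score under library mean minus 3 SD, initial fluorescence not abnormally high, positive integrated signal ratio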;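 also: B-score derived from integrated fluorescence ratio over the kinetic read; more negative B-score means stronger inhibition of depolarization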
# TRPC4 block: inhibitors of mouse TRPC4 channel, primary screen, Fluo4 calcium, HEK293 TRPC4beta/mu-opioid cells; B-score at 10 µM; actives 0.39% (n = 300,000); DAMGO-evoked Fluo4 calcium flux; stronger effect = lower value;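 active = B-score over 3 SD under the library average, no early fluorescence shift, positive overall ratio signal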
#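 Assay system: HEK293 cells with stable TRPC4beta plus mu-opioid receptor expression; Probe or stimulus: DAMGO in two steps, submaximal then maximal; Dosing: single-point compound dosing; Measured by: Fluo4 calcium-dye fluorescence, kinetic read; Read-out basis: B score from integrated Fluo4 fluorescence ratio.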
# TRPC4 sel inh 2: mouse TRPC4 off-target activity of TRPC6 inhibitors, second screen; shares compounds with TRPC6 inhibitor; HEK293 TRPC4/MOR, membrane potential dye fluorescence; channel activated by saturating DAMGO dose; inhibition, % at 10 µM; actives 42% (n = 920); AID 2776;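 active = compounds whose fluorescence signal differed from control wells by over 3 SD, either direction, in both duplicate plates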
# TRPC4 spec: mouse TRPC4 modulation by TRPC6 hits, confirmation, selectivity assay for TRPC6 inhibitor project, cell-based, HEK293 TRPC4/mu-opioid, membrane potential dye; shares compounds with TRPC6 inhibitor; actives 61% (n = 920); membrane potential fluorescence; activity change, negative = inhibition, % at 10 µM; AID 2777, 2010;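 active = rise or fall in signal beyond 3 SD of buffer-only wells in both replicate plates, either sign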;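 also: integrated kinetic ratio of fluorescence range over baseline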
# HEK293 MPD ctr 2-1: nonspecific membrane potential effects, parental HEK293, confirmation, counter-screen for TRPC6 inhibitor project, cell-based, second counter screen. actives 31% (n = 920). shares compounds with TRPC6 inhibitor. parental HEK293 membrane potential dye fluorescence; maximal acetylcholine challenge after compound addition. signal change vs control, % at 10 µM;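 active = membrane potential signal moving either way by over 3 SD of the maximum-effect control, in both duplicate plates, meaning non-specific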
# HEK293 MPD ctr-1: membrane potential modulation in parental HEK293, confirmation, counter-screen for TRPC6 inhibitor project, cell-based; shares compounds with TRPC6 inhibitor; parental HEK293 membrane potential dye fluorescence; membrane potential signal change, % at 10 µM; actives 60% (n = 920); AID 2780, 2010;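 active = membrane potential signal shifting up or down by more than 3 SD of buffer-only wells, on both duplicate plates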
# HEK293 MPD ctr-2: parental HEK293 membrane potential modulation, confirmation, counter-screen for TRPC6 modulator project, cell-based; shares compounds with TRPC6 inhibitor; membrane potential dye fluorescence; membrane potential signal change, % at 10 µM; actives 51% (n = 2,400);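 active = membrane potential signal moves up or down beyond 5 SD from buffer-only wells, on both duplicate plates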
# HEK293 MPD ctr 2-2: parental HEK293 nonspecific activity of TRPC6 modulators, second screen; shares compounds with TRPC6 inhibitor; AID 488926; membrane potential dye fluorescence; after compound, maximal acetylcholine stimulation; inhibition, % at 10 µM; actives 14% (n = 2,400);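 active = membrane potential signal drops by more than 5 SD from the mean control signal, in both duplicate plates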;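 also: plate controls were acetylcholine ECmax control wells for no effect and buffer only wells for full effect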
# TRPC4 ctr mod: TRPC4 modulation by TRPC6 hit compounds, confirmation, selectivity assay for TRPC6 modulator project, cell-based, HEK293 TRPC4/mu-opioid, membrane potential dye, mouse; shares compounds with TRPC6 inhibitor; AID 488927, 2010; membrane potential fluorescence; percent change from control (negative = decrease, positive = increase), % at 10 µM; actives 69% (n = 2,400);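 active = membrane potential signal moved up or down beyond 5 SD of buffer control wells, in both duplicate plates, actives on both sides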;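 also: plate controls were assay buffer wells for no effect and DAMGO maximal-effect wells for full effect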
# TRPC4 ctr inh 2: second selectivity test of TRPC6 modulators against mouse TRPC4 | shares compounds with TRPC6 inhibitor | HEK293 TRPC4/mu-opioid, membrane potential dye fluorescence; stimulated with maximal-effect DAMGO | inhibition, % at 10 µM | actives 55% (n = 2,400);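 active = drop in membrane potential signal beyond 5 SD of the control wells in both duplicate plates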;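 also: TRPC4 counter screen for TRPC6 hits run under conditions tuned for TRPC6 not TRPC4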
# TRPC6 block conf: mouse TRPC6 channel inhibitors, confirmation, HEK293 cells, membrane potential dye, duplicate | shares compounds with TRPC6 inhibitor | actives 43% (n = 3,300) | inhibition, % at 10 µM | ACh-evoked depolarization;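 active = fluorescence ratio falls more than 5 SD below the full-stimulation control mean, in both duplicate runs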;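 also: integrated fluorescence ratio of peak minus minimum over baseline after agonist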
# TRPC6 act conf: mouse TRPC6 channel activators, confirmation, HEK293 cells, membrane potential dye, duplicate; shares compounds with TRPC6 inhibitor; HEK293-TRPC6 membrane potential dye fluorescence, FDSS; activation, % at 10 µM; actives 11% (n = 2,800); AID 488961, 2010;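 active = ratio signal rise beyond 5 SD above unstimulated control wells' mean, seen in both duplicate runs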;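 also: plate controls were buffer EC0 wells for no effect and acetylcholine ECmax response for full effect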
# * = called active by the depositor; i = inactive; · = not tested or not shown.
SMILES,TRPC4 agonist,TRPC4 PAM,TRPC6 activator,TRPC6 inhibitor,TRPC4 block,HEK293 MPD ctr-2,HEK293 MPD ctr 2-2,TRPC4 ctr mod,TRPC4 ctr inh 2,TRPC6 block conf,TRPC6 act conf,others
CN(C)CCOC(C1CCCCC1)C1CCCCC1,i,i,i,-5.53*,i,229.5%*,i,52.5%*,50.5%*,39.0%*,·,
Cc1ccc([N+](=O)[O-])c(OCCCN2CCC(Cc3ccccc3)CC2)c1,i,i,i,-5.17*,i,i,i,i,73.0%*,53.0%*,i,
CC[n+]1ccc2cc(OC)c(OC)cc2c1Cc1ccc(OC)c(OC)c1,i,i,i,-6.44*,i,-232.5%*,i,-40.0%*,i,i,i,
c1csc(-c2nn3c(C4COc5ccccc5O4)nnc3s2)c1 (stereo not drawn),i,i,i,-12.2*,i,i,i,i,i,i,i,
COc1ccc(/C=N/OC(=O)Nc2ccc(Cl)cc2)c(OC)c1,i,i,i,i,i,·,·,·,·,·,·,
CNC(=S)NNC(=O)CSCc1c(Cl)cccc1Cl,i,i,i,i,i,·,·,·,·,·,·,
Cc1ccc(S(=O)(=O)N2CCCCC2)cc1C(=O)OC1CCCCC1=O (stereo not drawn),i,i,i,i,i,·,·,·,·,·,·,
CC1CCN(C(=O)CN(Cc2ccccc2)S(C)(=O)=O)CC1,i,i,i,i,i,·,·,·,·,·,·,
CCOc1ccc(S(=O)(=O)N2CCCCC2)cc1NC(=O)Cc1cccs1,i,i,i,i,i,·,·,·,·,·,·,
CCN(CC)c1ccc(NC(=O)C2CCCC2)cc1,i,i,i,-5.77*,i,i,i,i,i,i,i,
CCCCC(=O)NC(c1ccc(Cl)cc1Cl)c1ccc2cccnc2c1O (stereo not drawn),i,i,i,-5.17*,i,-154.0%*,i,-29.5%*,i,i,i,
COc1ccc(/C=C2\CCc3ccccc3C2=O)cc1O,i,i,i,i,i,·,·,·,·,·,·,
COc1ccc(C(=O)OCC(=O)Nc2sccc2C(N)=O)cc1OC,i,i,i,i,i,·,·,·,·,·,·,
COc1cc(/C=C2/C(=O)N(c3cccc(Br)c3)N=C2C)cc(OC)c1O,i,i,i,-5.39*,i,i,i,-26.5%*,72.5%*,53.0%*,i,
CC(C)(C)c1ccc(C(=O)N/C(=C\c2ccco2)C(=O)Nc2ccccc2C(=O)O)cc1,i,i,i,i,i,·,·,·,·,·,·,
CCOP(=O)(OCC)C(NC(=O)c1cc([N+](=O)[O-])cc([N+](=O)[O-])c1)C(F)(F)F (stereo not drawn),i,i,i,i,i,·,·,·,·,·,·,
NC(=O)N/N=C/c1ccccc1OC(=O)c1ccccc1Br,i,i,i,i,i,·,·,·,·,·,·,
O=c1c([N+](=O)[O-])c(NCCN2CCCCCC2)c2ccccc2n1-c1ccccc1,i,i,i,-6.28*,i,i,i,-16.0%*,80.0%*,50.5%*,i,
CCOC(=O)c1ccc2ncc(C(=O)OCC)c(NCCCN3CCOCC3)c2c1,i,i,i,-6.77*,i,·,·,·,·,i,i,TRPC4 sel inh 2=i;TRPC4 spec=-15.6%*;HEK293 MPD ctr 2-1=i;HEK293 MPD ctr-1=-251.0%*
O=C(Nc1sc2c(c1C(=O)NCCCO)CCCC2)c1ccccc1,i,i,i,i,i,·,·,·,·,·,·,
CCOC(=O)c1ccc(COc2ccc(C(C)C)cc2)o1,i,i,i,i,i,·,·,·,·,·,·,
CN(C)/C=N/c1sc2c(c1C#N)CCCC2,i,i,i,i,i,·,·,·,·,·,·,
c1ccc(CNc2nc(-c3ccccn3)nc3ccccc23)cc1,i,i,i,-7*,i,-207.5%*,i,-40.5%*,61.5%*,39.5%*,i,
C=CCN(c1ccc(C(=O)Nc2cccc([N+](=O)[O-])c2)cc1)S(C)(=O)=O,i,i,i,i,i,·,·,·,·,·,·,

# Assay outcomes: PubChem BioAssay, Johns Hopkins Ion Channel Center
